Reference: ChEMBL document CHEMBL4270489, “Synthesis and in vitro and in vivo antitumour activity study of 11-hydroxyl esterified bergenin/cinnamic acid hybrids” (Eur J Med Chem, 2017)

How the values were obtained:
Format in all cases: functional, cell-based
PC-3 = assay: Antiproliferative activity against human PC3 cells incubated for 48 to 72 hrs by MTT assay
How it was run: (§1)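 MTT assay. Cells were grown in DMEM with 10% heat-inactivated FBS at 37°C under 5% CO₂. They were seeded at 5000/well in 5% FBS DMEM for 24 h, then given compound in DMSO at 0.1, 1, 10 and 100 µmol/L for 72 h (the table footnote says 48 h). MTT was added for 4 h, formazan was dissolved in DMSO and read at 570 nm. IC₅₀ was from ≥3 independent runs; >100 μM was given if 50% inhibition was not reached.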

A549 = assay: Antiproliferative activity against human A549 cells incubated for 48 to 72 hrs by MTT assay; how it was run: as §1
SGC-7901 = assay: Antiproliferative activity against human SGC7901 cells incubated for 48 to 72 hrs by MTT assay; how it was run: as §1
MCF7 = assay: Antiproliferative activity against human MCF7 cells incubated for 48 to 72 hrs by MTT assay; how it was run: as §1
HepG2 = assay: Antiproliferative activity against human HepG2 cells incubated for 48 to 72 hrs by MTT assay; how it was run: as §1

Row | Structure (SMILES) | IC50 (PC-3) [µM] | IC50 (A549) [µM] | IC50 (SGC-7901) [µM] | IC50 (MCF7) [µM] | IC50 (HepG2) [µM]
1 | COc1c(O)cc2c(c1O)[C@@H]1O[C@H](COC(=O)/C=C/c3cc([N+](=O)[O-])cc([N+](=O)[O-])c3)[C@@H](O)[C@H](O)[C@H]1OC2=O | > 100 | > 100 | > 100 | > 100 | > 100
2 | COc1cc(/C=C/C(=O)OC[C@H]2O[C@H]3c4c(cc(O)c(OC)c4O)C(=O)O[C@@H]3[C@@H](O)[C@@H]2O)cc(OC)c1OC | 12.1 | 5.46 | 7.53 | 11.7 | 6.62
3 | COc1c(O)cc2c(c1O)[C@@H]1O[C@H](CO)[C@@H](O)[C@H](O)[C@H]1OC2=O [BERGENIN] | > 100 | 77.3 | 23.6 | > 100 | 34.6
4 | COc1c(O)cc2c(c1O)[C@@H]1O[C@H](COC(=O)/C=C/c3cc(F)cc(F)c3)[C@@H](O)[C@H](O)[C@H]1OC2=O | 46.2 | 28.4 | > 100 | 72.1 | > 100

More lines, now with the values ahead:

Row | IC50 (PC-3) [µM] | IC50 (A549) [µM] | IC50 (SGC-7901) [µM] | IC50 (MCF7) [µM] | IC50 (HepG2) [µM] | Structure (SMILES)
5 | > 100 | > 100 | > 100 | 59.5 | > 100 | COc1c(O)cc2c(c1O)[C@@H]1O[C@H](COC(=O)/C=C/c3ccc(C)c(C)c3)[C@@H](O)[C@H](O)[C@H]1OC2=O
6 | 13.5 | 56.9 | 9.67 | > 100 | 18.5 | COc1c(O)cc2c(c1O)[C@@H]1O[C@H](COC(=O)/C=C/c3ccccc3)[C@@H](O)[C@H](O)[C@H]1OC2=O
7 | 22.9 | > 100 | > 100 | 35.8 | 17.2 | COc1c(O)cc2c(c1O)[C@@H]1O[C@H](COC(=O)/C=C/c3ccc(F)cc3)[C@@H](O)[C@H](O)[C@H]1OC2=O
8 | 30.2 | 10.3 | 11.4 | 20.2 | > 100 | COc1c(O)cc2c(c1O)[C@@H]1O[C@H](COC(=O)/C=C/c3ccc(C)cc3)[C@@H](O)[C@H](O)[C@H]1OC2=O
